Only some compounds are listed: those with a hit (about 12% of all), similar ones and a draw of the others.
Diaph act CS: counter-screen for diaphorase-based assays: diaphorase activators and chemical reducers | activation factor at 20 µM | Diaphorase/resazurin coupled assay, resorufin fluorescence, 16 min; active compounds read high; 1 = vehicle wells, 0 = NADH-free wells | AID 1229 | actives 0.005% (n = 190,000);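 active means diaphorase activity raised at least twofold by the compound at 20 µM; inactive means activation factor below 2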
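Material: Purified diaphorase enzyme from Clostridium kluyveri | Buffer or medium: 50 mM HEPES pH 7.4 with 4.542 mM MgCl2, 0.005% Tween 20 | Times: 16 min enzyme reaction, ambient temperature | Signal: Red resorufin fluorescence at 544/590 nm excitation/emission | Measure: Increased resorufin signal from activators or reducing compounds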
L major viab: Leishmania major promastigote growth inhibition. Leishmania major promastigotes, resazurin fluorescence viability. inhibition, % at 10 µM. actives 9% (n = 200,000). AID 1063; in the data active means inhibition above about 50%;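 further: promastigotes grown with compound for 44 hours at 28 °C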
Diaphorase inh: diaphorase inhibition or chemical oxidation counter-screen; diaphorase resazurin-to-resorufin fluorescence, NADH, 16 min; bacterial (C. kluyveri) enzyme, not human; inhibition, % at 20 µM; actives 0.69% (n = 190,000);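 active means primary screen inhibition at 20 µM above a set limit, cut at about 50% in these data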
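controls = No-NADH positive control and DMSO neutral control | system = Clostridium kluyveri diaphorase enzyme | timing = reaction incubation of 16 min at room temperature | signal = resorufin fluorescence 544/590 nm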
ROMK primary: modulators of human ROMK potassium channel; P48048; AID 1918; actives 2% (n = 130,000); Tet-inducible ROMK, thallium flux fluorescence; actives lie on both sides; B-score at 10 µM;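 active means signal ratio slope over the read window, or its plate-corrected B-score, at least 3 SD from the plate mean, either direction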;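 further: B-score of the F/F0 ratio slope over 7 to 12 s after thallium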
WT yeast gro inh: growth inhibition of WT yeast, mitochondrial fusion screen; mitochondrial fusion phenotypic screen, WT strain; inhibition, % at 10 µM; actives 2.1% (n = 190,000); in the data active means inhibition above about 58%; tested in S. cerevisiae
Cl transport mod: modulates chloride dependent transport by human KCC2; Q9H2X9; KCC2 cells, thallium flux FluoZin-2 fluorescence; B-score of Tl+ flux slope (higher = more flux/activation; lower = inhibition) at 10 µM; actives 2.2% (n = 190,000);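 active means thallium flux slope and its plate-corrected score both differing from the plate sample mean at a set confidence after two filtering rounds, in either direction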;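 further: slope of fluorescence scaled to starting intensity during 10 to 20 s after thallium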
Hits are given with their value; . = inactive; / = no result shown.

SMILES	Diaph act CS	L major viab	Diaphorase inh	ROMK primary	WT yeast gro inh	Cl transport mod
COc1ccc(OC)c(S(=O)(=O)Nc2ccc(F)cc2)c1	.	.	.	.	.	/
O=C(CSc1nc2c(cnn2-c2ccc(F)cc2)c(=O)[nH]1)N1N=C(c2cccs2)CC1c1ccc(F)cc1 (stereo not given)	.	50.6	.	.	.	.
OCCNCCNCc1ccc(-c2ccccc2)cc1	.	100	.	/	.	.
CCN1C(=O)c2cccc3c(NC(=O)c4ccc(OC)c(OC)c4)ccc1c23	.	100	.	/	.	.
CCOc1cc(N2CCOCC2)c(OCC)cc1NC(=O)COC(=O)c1cc2ccccc2cc1O	.	62	.	/	.	.
Cc1cccc(OCC(=O)NC(=S)Nc2ccc(S(=O)(=O)NC3CCCCC3)cc2)c1	.	.	.	.	.	.
COc1ccc2c(c1)N(S(=O)(=O)c1ccccc1)CCC2=O	.	.	.	.	.	.
O=C(CN(c1ccc(F)cc1)S(=O)(=O)c1ccc2c(c1)OCCO2)NCc1cccnc1	.	.	.	.	.	.
COc1ccc(C(=O)NC2CCN(C(=S)Nc3ccc(C)cc3)CC2)cc1	.	.	.	.	.	.
O=C(Cc1ccccc1)NN1C(=O)C2C3C=CC(C3)[C@@H]2C1=O (stereo not given in full)	.	.	.	.	.	.
C=CCc1ccc(OCCOCCNCCCC)c(OC)c1	.	96	.	.	.	.
CC(NC(=S)NCCc1ccccc1)C(c1cccs1)N1CCN(Cc2ccccc2)CC1 (stereo not given)	.	97.5	.	.	.	.
O=C(CCCC(=O)NNC(=O)Nc1ccccc1)NNC(=O)Nc1ccccc1	.	.	.	.	.	.
Cc1cc(C)nc(SCC(=O)NN=C2CCCC2)n1	.	.	.	.	.	.
COc1cc2c(cc1OC)C(Nn1cnnc1)=NC1(CCCC1)C2	/	/	/	.	/	.
COC1=C(Nc2ccc(OC)cc2)C(=O)c2ccccc2C1=O	.	69	.	.	.	.
O=C(COC(=O)c1ccccn1)Nc1cc(Cl)ccc1Cl	.	.	.	/	.	.
O=C(NCCCN1CCN(CCCNC(=O)c2cc([N+](=O)[O-])ccc2Cl)CC1)c1cc([N+](=O)[O-])ccc1Cl	.	.	.	.	.	.
c1ccc2c(C3=NNC(=NC4CCCCC4)SC3)c[nH]c2c1	.	93.0	.	/	.	.
COC1=C(Nc2ccc(O)cc2)C(=O)c2ccccc2C1=O	.	53	.	.	.	.
CCN(C(=O)COC(=O)c1nn(-c2ccccc2)c(=O)c2ccccc12)C1CCS(=O)(=O)C1 (stereo not given)	/	/	/	/	/	.
COc1ccc2oc(=O)c(/C(C)=N/NC(=O)c3ccncc3)cc2c1	.	.	.	/	.	.
Cc1ccc2cc(CN(Cc3ccc4c(c3)OCO4)Cc3nnnn3Cc3ccco3)c(=O)[nH]c2c1	.	77	.	.	.	.
Cc1ccc(C)n1-c1cccc(NC(=O)c2ccccc2)c1	.	76	.	.	.	.
COc1ccc(CC(=O)Nc2ccc(-c3ccc4nnc(C)n4n3)cc2)cc1OC	.	.	.	.	.	.
SMILES	Diaph act CS	L major viab	Diaphorase inh	ROMK primary	WT yeast gro inh	Cl transport mod
CC1=C(C)CC(C(=O)NNC(=O)c2csc(C)c2C)C(C(=O)O)C1 (stereo not given)	.	.	.	.	.	.
Cn1c(=O)[nH]c(=O)c2c1nc(Br)n2CCSc1ncccn1	.	.	.	.	75	.
CCC(=O)NC(=S)Nc1cccc(-c2nc3ncccc3o2)c1	.	.	.	.	.	.
O=C(c1cc(-c2ccc(Cl)cc2)n(-c2ccc(Cl)c(Cl)c2)n1)N1CCOCC1	.	.	.	/	66	.
CCN(CC)CCNC(=O)c1cc2cc(Br)ccc2s1	.	96	.	.	.	.
Cc1nc2c(C(=O)NCc3cccs3)cnn2c(C)c1Cc1ccccc1	.	54	.	.	.	.
CCN1C(=O)c2cccc3c(NC(=O)c4ccccc4)ccc1c23	.	91	.	/	.	.
Cc1noc(C)c1-c1nc(CS(=O)(=O)c2ccc(F)cc2)no1	/	/	/	/	/	.
COc1ccc(S(=O)(=O)N2CCN(Cc3ccc(Cl)cc3)CC2)cc1	.	50.6	.	/	.	.
CC(C)Cc1nnc(NC(=O)c2ccc([N+](=O)[O-])cc2)s1	.	.	.	/	.	/
COc1cc(OC)c(OC)cc1/C=N/Nc1ncnc2c1[nH]c1ccccc12	.	61	.	.	.	.
CC1CCN(S(=O)(=O)c2ccc(NC(=O)N3c4ccccc4Sc4ccccc43)cc2)CC1	.	60.8	.	/	.	/
CCC(c1nnnn1CCc1ccccc1)N1CCN(c2ccc(OC)cc2)CC1 (stereo not given)	.	96	.	/	.	.
O=[N+]([O-])c1ccc(N2CCN(C(=S)Nc3ccc(F)cc3F)CC2)cc1	.	.	.	.	.	.
CC(C)CNC(=S)NC1CC2CCCC(C1)N2Cc1ccco1 (stereo not given)	.	62.2	.	/	.	.
CC(C)CCn1c(SCC(=O)OCn2nnc3ccccc3c2=O)nc2ccccc2c1=O	.	.	.	/	.	.
CS(=O)(=O)c1nc(-c2cccs2)cc(C(F)(F)F)n1	.	.	.	-4.25	.	/
Cc1csc(NS(=O)(=O)c2cccc([N+](=O)[O-])c2)n1	.	.	67	/	.	.
COc1ccccc1CN1CCNC(=O)C1CC(=O)NCCOc1cccnc1 (stereo not given)	.	.	.	/	.	.
Cc1ncc([N+](=O)[O-])n1Cc1ccc(Cl)cc1	/	83	/	.	.	.
COCCN1C(=O)c2ccccc2C(C(=O)N2CCN(c3ccccc3)CC2)C1c1ccc(F)cc1 (stereo not given)	.	.	.	.	.	.
COc1ccccc1Oc1ccc(S(=O)(=O)N2CCN(C)CC2)cc1	.	.	.	.	.	.
COc1ccc(OC)c(/C(O)=C/C(=O)C(=O)Nc2cc(C)cc(C)c2)c1	.	.	.	.	.	.
CCOc1cc(NS(=O)(=O)c2ccccc2)c(OCC)cc1NC(=O)c1ccco1	.	.	.	/	.	.
CC12CCC(=O)N1C(C(=O)OCC(=O)Nc1cc(S(=O)(=O)N3CCCCC3)ccc1Cl)CS2 (stereo not given)	.	.	.	.	.	.

High-throughput results (PubChem BioAssay)
